Reference: ChEMBL document CHEMBL1121649, “Benz-fused mesoionic xanthine analogues as inhibitors of cyclic-AMP phosphodiesterase” (J Med Chem, 1981)

Columns and labels:
Format in all cases: protein assay
Heart phosphodiesterase [1] = biological target: T1, Heart phosphodiesterase (Bos taurus, UniProt Q01061+P14100+E1BN64); assay: Inhibition of cAMP phosphodiesterase in bovine heart; conditions: for IC50: read-out: I50
Summary of the method: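 I50 taken from a plot of uninhibited over inhibited velocity (V0/V) against inhibitor concentration, read where V0/V = 2. At least five inhibitor concentrations giving 25–75% inhibition were tested per inhibitor.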

[2] = biological target: Heart phosphodiesterase (Bos taurus) (UniProt Q01061+P14100+E1BN64); assay: Percent inhibition of bovine heart cAMP-phosphodiesterase at 10-20 uM
Heart phosphodiesterase [3] = biological target: T1, Heart phosphodiesterase; assay: Inhibition of bovine heart cAMP-phosphodiesterase (Insoluble)

Row | I50 (Heart phosphodiesterase [1]) [µM] | I50 (Heart phosphodiesterase [3]) | SMILES | further results
1 | 102 |  | CCC1C(=O)N(CC2CCCC2)c2sc3ccccc3[n+]2C1=O (stereo not given) | 
2 | 8 |  | CCOc1ccc2c(c1)sc1[n+]2C(=O)C(CC)C(=O)N1CC1CCCCC1 (stereo not given) | inhibition [2]: 40%
3 | 69 |  | CCOc1ccc2c(c1)sc1[n+]2C(=O)C(CC)C(=O)N1CC1CC1 (stereo not given) | 
4 |  | Insoluble | CCC1C(=O)N(CC2CC2)c2sc3cc(C)c(C)cc3[n+]2C1=O (stereo not given) | 

More lines, now with the values behind:

Row | SMILES | I50 (Heart phosphodiesterase [1]) [µM] | I50 (Heart phosphodiesterase [3]) | further results
5 | CCC1C(=O)N(CC)c2sc3ccccc3[n+]2C1=O (stereo not given) |  |  | IC50 (Heart phosphodiesterase [1]): 153 µM
6 | CC(C)C1C(=O)N(CC2CC2)c2sc3ccccc3[n+]2C1=O (stereo not given) |  | Insoluble | 
7 | Cn1c(=O)c2nc[nH]c2n(C)c1=O [THEOPHYLLINE] |  |  | IC50 (Heart phosphodiesterase [1]): 412 µM
8 | COC(=O)c1cc(=O)n2c(sc3ccccc32)c1C(=O)OC |  | Insoluble | 
9 | CCC1C(=O)N=C2Sc3ccccc3N2C1=O (stereo not given) | 467 |  | 
